# Laboratory results as given in ChEMBL document CHEMBL2040798, “One-pot synthesis of novel isoindoline-1,3-dione derivatives bearing 1,2,4-triazole moiety and their preliminary biological evaluation” (Eur J Med Chem, 2012).
# Key:
# Pyricularia grisea = experiment: Growth inhibition of Phyricularia oryzae Cav. at 150 mg/mL after 48 hrs by mycelium growth rate method; assay type: functional; parameters: dose or concentration left out as unconfirmed; settings: read-out: GI
# HepG2 [1] = experiment: Cytotoxicity against human HepG2 cells after 48 hrs by MTT assay; assay type: functional, cell-based; settings: HepG2, 48 h
# How it was run: (§1)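 MTT assay. Cells kept in DMEM with 10% FBS. HepG2 seeded at 1 × 10^4 cells/well; A549, PC-3M and MKN45 at 1.6 × 10^4 cells/well. Attachment 24 h at 37 °C. Compounds diluted in medium from 10 mM DMSO stocks; 0.1% DMSO served as negative control. Exposure 48 h at 37 °C, then MTT for 3 h. Formazan dissolved in DMSO and read at 570 nm. IC50 from a concentration series; mean of three independent experiments.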
# MKN-45 = experiment: Cytotoxicity against human MKN45 cells after 48 hrs by MTT assay; assay type: functional, cell-based; settings: MKN-45, 48 h; how it was run: as §1
# A549 [2] = experiment: Cytotoxicity against human A549 cells after 48 hrs by MTT assay; assay type: functional, cell-based; settings: A549, 48 h; how it was run: as §1
# [3] = Cytotoxicity against human PC3M cells after 48 hrs by MTT assay; assay type: functional, cell-based; settings: PC-3M; how it was run: as §1
# HepG2 [4] = experiment: Cell cycle arrest in human HepG2 cells assessed as Sub-G0 phase cells at 8 uM after 24 hrs by flow cytometry (reference value: 2.48%); assay type: functional
# HepG2 [5] = experiment: Cell cycle arrest in human HepG2 cells assessed as S phase cells at 8 uM after 24 hrs by flow cytometry (reference value: 29.84%); assay type: functional
# A549 [6] = experiment: Ratio of Fluorouracil IC50 to compound IC50 for human A549 cells; assay type: functional
# HepG2 [7] = experiment: Cell cycle arrest in human HepG2 cells assessed as G2/M phase cells at 8 uM after 24 hrs by flow cytometry (reference value: 16.38%); assay type: functional
# HepG2 [8] = experiment: Cell cycle arrest in human HepG2 cells assessed as Sub-G0 phase cells at 16 uM after 24 hrs by flow cytometry (reference value: 2.48%); assay type: functional
# HepG2 [9] = experiment: Cell cycle arrest in human HepG2 cells assessed as G0/G1 phase cells at 8 uM after 24 hrs by flow cytometry (reference value: 54.65%); assay type: functional
# HepG2 [10] = experiment: Cell cycle arrest in human HepG2 cells assessed as Sub-G0 phase cells at 4 uM after 24 hrs by flow cytometry (reference value: 2.48%); assay type: functional
# HepG2 [11] = experiment: Cell cycle arrest in human HepG2 cells assessed as S phase cells at 4 uM after 24 hrs by flow cytometry (reference value: 29.84%); assay type: functional
# HepG2 [12] = experiment: Ratio of Fluorouracil IC50 to compound IC50 for human HepG2 cells; assay type: functional
# HepG2 [13] = experiment: Cell cycle arrest in human HepG2 cells assessed as G2/M phase cells at 16 uM after 24 hrs by flow cytometry (reference value: 16.38%); assay type: functional
# HepG2 [14] = experiment: Induction of apoptosis in human HepG2 cells after 24 hrs by flow cytometry; assay type: functional, cell-based
# HepG2 [15] = experiment: Cell cycle arrest in human HepG2 cells assessed as G2/M phase cells at 4 uM after 24 hrs by flow cytometry (reference value: 16.38%); assay type: functional
# HepG2 [16] = experiment: Cell cycle arrest in human HepG2 cells assessed as G0/G1 phase cells at 16 uM after 24 hrs by flow cytometry (reference value: 54.65%); assay type: functional
# HepG2 [17] = experiment: Cell cycle arrest in human HepG2 cells assessed as G0/G1 phase cells at 4 uM after 24 hrs by flow cytometry (reference value: 54.65%); assay type: functional
# HepG2 [18] = experiment: Cell cycle arrest in human HepG2 cells assessed as S phase cells at 16 uM after 24 hrs by flow cytometry (reference value: 29.84%); assay type: functional
Structure (SMILES),inhibition of growth (Pyricularia grisea) [%],IC50 (HepG2 [1]) [µM],IC50 (MKN-45) [µM],IC50 (A549 [2]) [µM],IC50 [3] [µM],also measured
CCc1nnc(SCC(=O)c2ccccc2)n1N1C(=O)c2ccccc2C1=O,< 50,> 200,> 200,> 200,> 200,
CCc1nnc(SCc2ccccc2)n1N1C(=O)c2ccccc2C1=O,≥ 50,> 200,> 200,> 200,> 200,
CCCc1nnc(SC)n1N1C(=O)c2ccccc2C1=O,< 50,> 200,> 200,> 200,> 200,
C#CCSc1nnc(CCC)n1N1C(=O)c2ccccc2C1=O,< 50,> 200,> 200,> 200,> 200,
C=CCSc1nnc(CC)n1N1C(=O)c2ccccc2C1=O,< 50,> 200,> 200,> 200,> 200,
C#CCSc1nnc(-c2cc(OC)c(OC)c(OC)c2)n1N1C(=O)c2ccccc2C1=O,< 50,> 200,> 200,> 200,> 200,
O=c1[nH]cc(F)c(=O)[nH]1 [FLUOROURACIL],,,41.7,,22.6,
Cc1nnc(SCC(=O)c2ccc(Cl)cc2)n1N1C(=O)c2ccccc2C1=O,≥ 60,> 200,> 200,> 200,> 200,
C#CCSc1nnc(CC)n1N1C(=O)c2ccccc2C1=O,≥ 60,> 200,> 200,> 200,> 200,
COc1cc(-c2nnc(SCC(=O)c3ccc(Cl)cc3)n2N2C(=O)c3ccccc3C2=O)cc(OC)c1OC,< 50,22,26.6,9.03,20.7,
COc1cc(-c2nnc(SCC(=O)c3ccc(C)cc3)n2N2C(=O)c3ccccc3C2=O)cc(OC)c1OC,< 50,9.44,9.62,6.76,11.7,Activity (HepG2 [4]): 29.22%; Activity (HepG2 [5]): 17.5%; Ratio IC50 (A549 [6]): 4; Activity (HepG2 [7]): 11.38%; Activity (HepG2 [8]): 32.58%; Activity (HepG2 [9]): 37.45%; Activity (HepG2 [10]): 15.05%; Activity (HepG2 [11]): 25.41%; Ratio IC50 (HepG2 [12]): 4; Activity (HepG2 [13]): 6.31%; Activity (HepG2 [14]): Dose-dependent effect; Activity (HepG2 [15]): 14.4%; Activity (HepG2 [16]): 36.7%; Activity (HepG2 [17]): 40.73%; Activity (HepG2 [18]): 21.07%
COc1cc(-c2nnc(SCC(=O)c3ccc(F)c(F)c3)n2N2C(=O)c3ccccc3C2=O)cc(OC)c1OC,< 50,> 200,> 200,> 200,163,
C=CCSc1nnc(CCC)n1N1C(=O)c2ccccc2C1=O,< 50,> 200,> 200,> 200,> 200,
CCCc1nnc(SCC(=O)c2ccc(Cl)cc2)n1N1C(=O)c2ccccc2C1=O,< 50,> 200,> 200,> 200,> 200,
COc1cc(-c2nnc(SCC(=O)c3ccc(Br)cc3)n2N2C(=O)c3ccccc3C2=O)cc(OC)c1OC,≥ 60,27.7,22.3,16.1,22.6,
COc1cc(-c2nnc(SC)n2N2C(=O)c3ccccc3C2=O)cc(OC)c1OC,≥ 50,> 200,> 200,> 200,> 200,
Cc1nnc(SCC(=O)c2ccccc2)n1N1C(=O)c2ccccc2C1=O,< 50,> 200,> 200,> 200,> 200,
COc1cc(-c2nnc(SCc3ccccc3Cl)n2N2C(=O)c3ccccc3C2=O)cc(OC)c1OC,< 50,> 200,> 200,> 200,> 200,
CCc1nnc(SCC(=O)c2ccc(Cl)cc2)n1N1C(=O)c2ccccc2C1=O,< 50,> 200,> 200,> 200,> 200,
C=CCSc1nnc(-c2cc(OC)c(OC)c(OC)c2)n1N1C(=O)c2ccccc2C1=O,≥ 60,> 200,> 200,> 200,> 200,

Structure (SMILES),inhibition of growth (Pyricularia grisea) [%],IC50 (HepG2 [1]) [µM],IC50 (MKN-45) [µM],IC50 (A549 [2]) [µM],IC50 [3] [µM],also measured
CCOC(=O)CSc1nnc(-c2cc(OC)c(OC)c(OC)c2)n1N1C(=O)c2ccccc2C1=O,< 50,> 200,> 200,> 200,> 200,
CC(C)(C)C(=O)C(Oc1ccc(Cl)cc1)n1cncn1 (stereo not drawn) [TRIADIMEFON],≥ 80,,,,,
CCCc1nnc(SCc2ccccc2)n1N1C(=O)c2ccccc2C1=O,< 50,> 200,> 200,> 200,> 200,
Cc1nnc(SCc2ccccc2Cl)n1N1C(=O)c2ccccc2C1=O,≥ 60,> 200,> 200,> 200,> 200,
COc1cc(-c2nnc(SCc3ccccc3)n2N2C(=O)c3ccccc3C2=O)cc(OC)c1OC,< 50,> 200,> 200,> 200,> 200,
Cc1nnc(SCc2ccccc2)n1N1C(=O)c2ccccc2C1=O,< 50,> 200,> 200,> 200,> 200,
COc1cc(-c2nnc(SCC(=O)c3ccccc3C)n2N2C(=O)c3ccccc3C2=O)cc(OC)c1OC,< 50,> 200,> 200,144,> 200,
Cc1ccc(C(=O)CSc2nnc(C)n2N2C(=O)c3ccccc3C2=O)cc1,≥ 50,> 200,> 200,> 200,> 200,
CCc1nnc(SC)n1N1C(=O)c2ccccc2C1=O,< 50,> 200,> 200,> 200,> 200,
CCc1nnc(SCC(=O)c2ccc(C)cc2)n1N1C(=O)c2ccccc2C1=O,< 50,> 200,> 200,> 200,> 200,
COc1ccc(C(=O)CSc2nnc(-c3cc(OC)c(OC)c(OC)c3)n2N2C(=O)c3ccccc3C2=O)cc1,< 50,28.7,37.2,30,32.8,
CCCc1nnc(SCc2ccccc2Cl)n1N1C(=O)c2ccccc2C1=O,< 50,> 200,> 200,> 200,> 200,
COc1cc(-c2nnc(SCC(=O)c3ccc(F)cc3)n2N2C(=O)c3ccccc3C2=O)cc(OC)c1OC,< 50,> 200,126,> 200,> 200,
CCCc1nnc(SCC(=O)c2ccccc2)n1N1C(=O)c2ccccc2C1=O,< 50,> 200,> 200,> 200,> 200,
CCOC(=O)CSc1nnc(C)n1N1C(=O)c2ccccc2C1=O,< 50,> 200,> 200,> 200,> 200,
C#CCSc1nnc(C)n1N1C(=O)c2ccccc2C1=O,≥ 60,> 200,> 200,> 200,> 200,
COc1cc(-c2nnc(SCC(=O)c3ccccc3)n2N2C(=O)c3ccccc3C2=O)cc(OC)c1OC,≥ 60,171,> 200,> 200,> 200,
CCCc1nnc(SCC(=O)c2ccc(C)cc2)n1N1C(=O)c2ccccc2C1=O,≥ 80,> 200,> 200,> 200,> 200,
CSc1nnc(C)n1N1C(=O)c2ccccc2C1=O,< 50,> 200,> 200,> 200,> 200,
CCOC(=O)CSc1nnc(CC)n1N1C(=O)c2ccccc2C1=O,≥ 50,> 200,> 200,> 200,> 200,
